ChEMBL document CHEMBL4706586, “Structure-activity relationships for a series of (Bis(4-fluorophenyl)methyl)sulfinylethyl-aminopiperidines and -piperidine amines at the dopamine transporter: Bioisosteric replacement of the piperazine improves metabolic stability” (Eur J Med Chem, 2020)

Legend:
[1] = target: D(2) dopamine receptor (Homo sapiens, UniProt P14416); test: Displacement of [3H]-N-methylspiperone from human D2L receptor expressed in HEK293 cell membranes measured after 60 mins by microbeta scintillation counting method; design: species or system Membrane
Sequence of D(2) dopamine receptor (P14416 whole entry): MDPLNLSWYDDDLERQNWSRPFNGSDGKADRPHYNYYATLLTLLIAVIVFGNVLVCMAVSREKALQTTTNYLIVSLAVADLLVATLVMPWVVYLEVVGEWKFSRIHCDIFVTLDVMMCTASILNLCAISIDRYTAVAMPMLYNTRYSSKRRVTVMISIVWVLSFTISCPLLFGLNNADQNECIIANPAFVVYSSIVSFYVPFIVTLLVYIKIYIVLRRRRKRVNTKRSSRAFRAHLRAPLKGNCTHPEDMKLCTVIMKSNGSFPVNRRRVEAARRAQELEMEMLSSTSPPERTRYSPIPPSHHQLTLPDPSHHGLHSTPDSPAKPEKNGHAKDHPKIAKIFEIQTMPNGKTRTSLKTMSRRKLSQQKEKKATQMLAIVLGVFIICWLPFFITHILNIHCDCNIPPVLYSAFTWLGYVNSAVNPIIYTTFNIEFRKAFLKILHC
In short: (§1)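 Membranes from HEK293 cells stably expressing human D2LR, D3R or D4.4R; 20 μg/well protein (D2LR, D3R) or 30 μg/well (D4.4R); [3H]-N-methylspiperone 0.4 nM final; half-log dilutions in 30% DMSO, triplicate; 60 min RT; nonspecific 10 μM (+)-butaclamol.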

[2] = Metabolic stability in rat liver microsomes assessed as compound remaining at 10 uM incubated for 60 mins in presence of NADPH regenerating system by LC-MS/MS analysis; assay type: ADME, Microsome; conditions: 1 h
[3] = Metabolic stability in rat liver microsomes assessed as compound remaining at 10 uM in presence of NADPH regenerating system by LC-MS/MS analysis; assay type: ADME, Microsome
[4] = target: Sigma non-opioid intracellular receptor 1 (Cavia porcellus, UniProt Q60492); test: Displacement of [3H](+)-pentazocine from sigma 1 receptor in guinea pig brain cortex membranes after 120 mins by scintillation counting analysis; assay type: cell membranes, Membrane
Sequence of Sigma non-opioid intracellular receptor 1 (Q60492 whole entry): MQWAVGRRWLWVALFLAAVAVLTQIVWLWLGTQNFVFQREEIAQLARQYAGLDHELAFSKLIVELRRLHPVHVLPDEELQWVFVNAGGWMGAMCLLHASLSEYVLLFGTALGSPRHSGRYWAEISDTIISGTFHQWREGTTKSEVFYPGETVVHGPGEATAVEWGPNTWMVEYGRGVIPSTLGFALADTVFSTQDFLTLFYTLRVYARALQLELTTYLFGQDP
In short: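 Male guinea pig cortex membranes in 10 mM Tris-HCl/0.32 M sucrose pH 7.4, 5.0 mg/well original wet weight; [3H](+)-pentazocine 3 nM final; inhibitor serial dilutions in 30% DMSO vehicle, triplicate; 120 min at RT; nonspecific with 10 μM PRE084 or (+)-pentazocine.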

[5] = Displacement of [3H]-Nisoxetine from NET in Sprague-Dawley rat frontal cortex membrane after 180 mins by microbeta scintillation counting method; assay type: cell membranes
[6] = target: Sodium-dependent serotonin transporter (Rattus norvegicus, UniProt P31652); test: Displacement of [3H]citalopram from SERT in Sprague-Dawley rat midbrain membranes incubated for 60 mins by microbeta scintillation counting method; assay type: cell membranes, Membrane
Sequence of Sodium-dependent serotonin transporter (P31652 whole entry): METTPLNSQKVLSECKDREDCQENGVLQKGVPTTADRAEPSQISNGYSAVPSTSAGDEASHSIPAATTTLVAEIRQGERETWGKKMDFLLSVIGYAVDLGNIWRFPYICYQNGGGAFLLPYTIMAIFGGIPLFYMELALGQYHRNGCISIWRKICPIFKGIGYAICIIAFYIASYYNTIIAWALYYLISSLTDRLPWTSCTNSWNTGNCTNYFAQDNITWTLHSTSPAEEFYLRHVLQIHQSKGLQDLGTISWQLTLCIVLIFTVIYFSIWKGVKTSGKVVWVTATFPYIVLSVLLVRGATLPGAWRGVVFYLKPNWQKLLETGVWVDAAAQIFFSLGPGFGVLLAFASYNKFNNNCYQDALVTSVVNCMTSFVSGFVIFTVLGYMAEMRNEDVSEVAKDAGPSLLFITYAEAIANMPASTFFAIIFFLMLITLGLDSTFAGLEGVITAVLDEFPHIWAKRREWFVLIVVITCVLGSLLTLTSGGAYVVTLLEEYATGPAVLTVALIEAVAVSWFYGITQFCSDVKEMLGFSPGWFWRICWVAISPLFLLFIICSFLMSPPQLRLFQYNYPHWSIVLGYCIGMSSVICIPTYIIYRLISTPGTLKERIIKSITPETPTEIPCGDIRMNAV

[7] = Toxicity in Swiss Webster mouse assessed as stimulation of ambulatory activity by measuring total distance travelled at 1 to 30 mg/kg, ip measured every 5 mins for 2 hrs; assay type: organism-based; conditions: in vivo, dose 1-30 mg/kg
[8] = Metabolic stability in mouse liver microsomes assessed as compound remaining at 10 uM incubated for 60 mins in presence of NADPH regenerating system by LC-MS/MS analysis; assay type: ADME, Microsome; conditions: 1 h
[9] = target: D(3) dopamine receptor (Homo sapiens, UniProt P35462); test: Displacement of [3H]-N-methylspiperone from human D3 receptor expressed in HEK293 cell membranes measured after 60 mins by microbeta scintillation counting method; design: species or system Membrane; in short: as §1
Sequence of D(3) dopamine receptor (P35462 whole entry): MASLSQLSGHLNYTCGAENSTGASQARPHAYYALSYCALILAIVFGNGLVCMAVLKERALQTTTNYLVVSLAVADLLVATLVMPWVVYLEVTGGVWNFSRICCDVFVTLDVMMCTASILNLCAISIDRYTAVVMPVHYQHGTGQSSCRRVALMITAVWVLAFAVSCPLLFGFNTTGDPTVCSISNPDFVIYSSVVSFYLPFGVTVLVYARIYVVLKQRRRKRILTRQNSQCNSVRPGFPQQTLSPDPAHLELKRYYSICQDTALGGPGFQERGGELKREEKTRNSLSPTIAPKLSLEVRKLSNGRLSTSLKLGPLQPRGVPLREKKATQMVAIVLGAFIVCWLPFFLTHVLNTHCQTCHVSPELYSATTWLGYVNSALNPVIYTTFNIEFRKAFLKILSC

[10] = target: Sodium-dependent dopamine transporter (Rattus norvegicus, UniProt P23977); test: Displacement of [3H]WIN35428 from DAT in Sprague-Dawley rat striatal membranes incubated for 120 mins by microbeta scintillation counting method; assay type: cell membranes, Striatum, Membrane
Sequence of Sodium-dependent dopamine transporter (P23977 whole entry): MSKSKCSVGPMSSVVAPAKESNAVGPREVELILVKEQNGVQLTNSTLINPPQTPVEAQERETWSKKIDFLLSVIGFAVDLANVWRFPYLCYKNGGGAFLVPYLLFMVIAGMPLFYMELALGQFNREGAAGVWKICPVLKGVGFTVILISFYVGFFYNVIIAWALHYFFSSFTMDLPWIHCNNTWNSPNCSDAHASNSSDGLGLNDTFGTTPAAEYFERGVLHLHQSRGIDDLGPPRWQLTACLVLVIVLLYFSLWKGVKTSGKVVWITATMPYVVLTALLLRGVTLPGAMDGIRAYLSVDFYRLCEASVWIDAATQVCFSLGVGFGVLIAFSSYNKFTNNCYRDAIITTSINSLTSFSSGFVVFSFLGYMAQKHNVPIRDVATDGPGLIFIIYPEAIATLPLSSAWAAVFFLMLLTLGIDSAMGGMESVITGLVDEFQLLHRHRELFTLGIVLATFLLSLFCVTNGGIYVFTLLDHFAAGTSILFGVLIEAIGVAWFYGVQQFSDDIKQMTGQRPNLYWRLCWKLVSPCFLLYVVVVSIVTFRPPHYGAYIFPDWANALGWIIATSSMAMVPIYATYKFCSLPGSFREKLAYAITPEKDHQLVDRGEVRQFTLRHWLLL

[11] = Toxicity in Swiss Webster mouse assessed as stimulation of ambulatory activity by measuring total distance travelled at 30 mg/kg, ip measured every 5 mins for 2 hrs; assay type: organism-based; conditions: in vivo
[12] = target: T1, D(4) dopamine receptor (Homo sapiens, UniProt P21917); test: Displacement of [3H]-N-methylspiperone from human D4.4 receptor expressed in HEK293 cell membranes measured after 60 mins by microbeta scintillation counting method; design: species or system Membrane; in short: as §1
T1 sequence (P21917 whole entry): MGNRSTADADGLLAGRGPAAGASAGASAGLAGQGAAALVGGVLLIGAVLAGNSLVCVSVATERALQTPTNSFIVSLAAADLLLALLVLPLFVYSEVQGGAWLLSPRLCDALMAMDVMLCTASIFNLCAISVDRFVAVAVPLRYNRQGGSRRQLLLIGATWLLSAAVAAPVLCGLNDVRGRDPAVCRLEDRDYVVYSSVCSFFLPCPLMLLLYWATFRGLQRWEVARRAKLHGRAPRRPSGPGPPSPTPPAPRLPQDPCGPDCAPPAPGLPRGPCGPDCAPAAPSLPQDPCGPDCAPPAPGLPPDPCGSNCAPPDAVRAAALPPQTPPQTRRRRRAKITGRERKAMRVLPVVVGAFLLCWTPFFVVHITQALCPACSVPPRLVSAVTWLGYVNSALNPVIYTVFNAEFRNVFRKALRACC

[13] = organism: Rattus norvegicus; test: Selectivity ratio of Ki for SERT in Sprague-Dawley rat midbrain membranes to Ki for DAT in Sprague-Dawley rat striatum membranes
[14] = Selectivity ratio of Ki for sigma 1 receptor in guinea pig brain cortex membranes to Ki for DAT in Sprague-Dawley rat striatum membranes; assay type: cell membranes

SMILES | Ki [1] [µM] | Stabilty [2] [%] | Stabilty [3] [%] | Ki [4] [µM] | Ki [5] [µM] | Ki [6] [µM] | Activity [7] [cm] | Stabilty [8] [%] | Ki [9] [µM] | Ki [10] [µM] | Activity [11] [cm] | Ki [12] [µM] | Ratio Ki [13] | Ratio Ki [14]
O=C(c1ccc(F)cc1F)N1CCC(NCCSC(c2ccc(F)cc2)c2ccc(F)cc2)CC1 | 7.44 | 85 | 100 | 0.0206 | 1.62 | 0.296 | < 3000 | 33 | 3.26 | 0.03 |  |  |  | 
COC(=O)[C@H]1[C@@H](OC(=O)c2ccccc2)C[C@@H]2CC[C@H]1N2C [COCAINE] |  |  |  |  |  |  |  |  |  |  | 8000 |  |  | 
[O-][S+](CCNC1CCN(Cc2ccc(F)cc2)CC1)C(c1ccc(F)cc1)c1ccc(F)cc1 (stereo unspecified) | 12.4 | 95 | 100 | 0.0265 | 11.2 |  | < 3000 |  | 12.4 |  |  | 76.8 | 7.37 | 0.52
